Measurements of several laboratories.
Compare with care: the assays were run in different laboratories.
Target: G protein-coupled receptor kinase 4 (GRK4, Homo sapiens, UniProt P32298)

Compound | test | setting | endpoint | result
CC(C)(O)[C@H]1CC[C@H](Nc2ccc3ncc(-c4cccc(C(F)(F)F)c4)n3n2)CC1 | enzyme activity, inhibitor | 1 µM | remaining activity | 96.5%
COc1cc2c(N3CCN(C(=O)Nc4ccc(OC(C)C)cc4)CC3)ncnc2cc1OCCCN1CCCCC1 | cell-free assay | 0.5 µM | remaining signal | 106%
CC(C)(C)c1nc(-c2cccc(NS(=O)(=O)c3c(F)cccc3F)c2F)c(-c2ccnc(N)n2)s1 | enzyme activity, inhibitor, radiometric | 1 µM | remaining activity | 59%
N#CCCc1ccc2c(c1)-c1[nH]c3ccc([N+](=O)[O-])cc3c1CC(=O)N2 | cell-free assay | 0.5 µM | remaining signal | 101%
O=C(Nc1ccc(Oc2ccc(F)cc2)cc1)N1CCc2ncccc2[C@H]1c1ccc(F)cc1 | cell-free assay, competition with immobilised ligand | 1 µM | remaining binding | 93%
COc1cc2ncnc(Nc3ccc(Oc4ccccc4)cc3C)c2cc1OC | enzyme activity, inhibitor | 1 µM | inhibition | -2%
c1ccc(N2CCN(Cc3nc4ccccc4[nH]3)CC2)nc1 | binding, competition with immobilised ligand | 1 µM | remaining binding | 100%
CN(C)C1CCN(CC#Cc2nn(C3CCCC3)c3nc(NCc4ccccc4)ncc23)C1 (stereo not shown) | enzyme activity, inhibitor, FRET | 1 µM | inhibition | 11%
O=C(Nc1cnn(-c2csc(C(=O)NC3COC3)c2)c1)Nc1ccccc1Cl | enzyme activity, inhibitor | 5 µM | remaining activity | 97%
C[C@H](c1ccc(F)cc1)N(Cc1cccc(C(=O)O)c1)C(=O)c1cnc2ccccc2c1 | cell-free assay, competition with immobilised ligand | 1 µM | remaining binding | 100%
CS(=O)(=O)CCNCc1ccc(-c2ccc3ncnc(Nc4ccc(OCc5cccc(F)c5)c(Cl)c4)c3c2)o1 | cell-free assay | 0.5 µM | remaining signal | 90.3%
O=C(Nc1cnn(-c2csc(C(=O)NC3COC3)c2)c1)Nc1c(F)cccc1Cl | enzyme activity, inhibitor | 5 µM | remaining activity | 93.6%
Cc1noc([C@H]2C[C@@H](c3ccc(C(F)(F)F)cc3)CN(C(=O)N3CCS(=O)(=O)C3)C2)n1 | cell-free assay, competition with immobilised ligand | 1 µM | remaining binding | 99%
